The results in this text go back to PMC9407455 (Proceedings of the National Academy of Sciences of the …, 2022).

For the assay, the system named is HeLa cell–derived xenografts. The assay can be described thus: Xenograft tumor assay. Format: in vivo, mice. The note with it: iJMJD6 25 mg/kg or JQ1 50 mg/kg alone or in combination, i.p. every other day. In short, it runs like this:
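Female BALB/c nude mice inoculated with HeLa cells, randomized, and injected i.p. every other day with DMSO or test compound at indicated doses. Tumour growth curves and endpoint tumour weights recorded (mean ±SEM); tumour lysates immunoblotted.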

For `Cc1sc2c(c1C)C(c1ccc(Cl)cc1)=N[C@@H](CC(=O)OC(C)(C)C)c1nnc(C)n1-2` [JQ1], the tumor suppressive effect result was “readily seen”.
